Assay outcomes deposited in PubChem by Broad Institute.
The list is not random: actives were taken first. Their share in the collection is about 1.3%.
SIRT5 block: SIRT5 desuccinylase inhibitors, primary screen, biochemical, fluorescence imaging, single point, set 5; Purified SirT5, succinyl-peptide AMC, trypsin-coupled fluorescence; inhibition, % at 15 µM; 330,000 tested, 1.1% active; in the data active = inhibition above about 15%
Target sequence (Q9NXA8 whole entry, looked up): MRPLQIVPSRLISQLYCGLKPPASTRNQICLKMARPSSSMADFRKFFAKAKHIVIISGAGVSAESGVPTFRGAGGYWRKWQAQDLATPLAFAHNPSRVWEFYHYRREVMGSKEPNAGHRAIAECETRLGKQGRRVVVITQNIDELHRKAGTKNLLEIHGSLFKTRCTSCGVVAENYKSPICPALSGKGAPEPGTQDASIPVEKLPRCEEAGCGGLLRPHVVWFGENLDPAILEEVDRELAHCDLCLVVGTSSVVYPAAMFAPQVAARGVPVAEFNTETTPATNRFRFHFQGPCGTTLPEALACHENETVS
AF4-AF9 inh: inhibitors of AF4 peptide binding to AF9, primary screen, biochemical, AlphaScreen, biotin-AF4 peptide, FLAG-AF9, single point. Protein AF-9 (Homo sapiens), P42568. inhibition, % at 10 µM. 350,000 tested, 0.47% active. AID 651704, 2012;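 active = every replicate reaching a set inhibition limit, whatever the replicate mean, cut at about 25% in these data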;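 also: 0% = plate neutral control median and 100% = total signal loss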
PDI turbidity: inhibitors of human PDI, primary screen, biochemical, turbidity, single point, plate reader; 350,000 tested, 0.052% active; inhibition, % at 10 µM; Protein disulfide-isomerase (Homo sapiens), P07237; AID 588391, 2011; PDI insulin aggregation turbidity, A650, 90 min;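 active = mean inhibition across replicates of 30% or more, whatever share of single replicates reach that level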
ERp5 inh: inhibitors of ERp5-driven insulin aggregation, primary screen, biochemical, turbidity, absorbance 650 nm, single point | Protein disulfide-isomerase A6 (Homo sapiens), Q15084 | 90 min | inhibition, % at 9.99 µM | 350,000 tested, 0.05% active | AID 651711, 2012;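 active = mean replicate inhibition above about 25%, with every replicate also reaching it, limit read from the data, passing the limit was not always enough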
FN deposition inh: inhibitors of fibronectin matrix deposition, primary screen, AH1F cells, Alexa488-fibronectin fluorescence, plate reader. AH1F fibroblasts, overnight. inhibition, % at 12.6 µM. 350,000 tested, 0.086% active. AID 743247, 2014;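 active = mean inhibition across replicates of 30% or more, regardless of how many single replicates reach that level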;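 also: positive control wells lacked labelled fibronectin entirely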
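Material: AH1F fibroblasts assembling fluorescent fibronectin matrix; amount: 10000 AH1F cells/well; medium: DMEM, 2% serum; reagent: Alexa488-fibronectin, 24 nM final in well; dosing: single compound dose, delivered by pin transfer; incubation: 1 h adhesion, overnight exposure; detection: fluorescence after three HBSS washes, excitation 485 nm, emission 525 nm; measure: fibronectin deposition inhibition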
The depositor's hits bear a star; / = no result given; ! = repeats disagree.

SMILES	SIRT5 block	AF4-AF9 inh	PDI turbidity	ERp5 inh	FN deposition inh
O=C(CCN1C(=O)/C(=C\c2ccccc2)SC1=S)NCCCN1CCOCC1	4	4	4	26*	-1
O=C(NCCCO)c1ccc2nc(-c3ccco3)c(-c3ccco3)nc2c1	15*	-8	6	-4	-3
COc1cc(C(CCN2CCCC(C)C2)c2c(OC)cc(OC)c3c2OC(=O)CC3c2ccc(N(C)C)cc2)cc(OC)c1OC (stereo unspecified)	/	/	7	/	/
CCN1CCN(CCNC(=O)c2ccc(/C=C3/Sc4ccccc4N(Cc4cccc(Cl)c4)C3=O)cc2)CC1	-3	/	9	1	-8
C[C@H](CO)N1C[C@H](C)[C@H](CN(C)Cc2ccc(-c3ccccc3)cc2)Oc2cc(C#CC(C)(C)O)ccc2S1(=O)=O	20*	0	/	4	2
COc1cc(NC(=O)c2cccs2)c(OC)cc1NC(=O)c1cccs1	/	/	-3	/	/
CC(C)(C)c1ccc(-n2nc(C#N)c(Cl)cc2=O)cc1	2	4	-14	0	30*
CN(C)CC(=O)N[C@@H]1C=C[C@@H](CC(=O)NCCN2CCCCC2)O[C@@H]1CO	1	0	/	6	5
Cc1cccn2c(=O)c3cc(C(=O)NCC4CCCO4)c(=N)n(C4CCCC4)c3nc12 (stereo unspecified)	81*	-3	-2	0	5
Cc1ccc(S(=O)(=O)Nc2ccc3c(c2)C(=O)N([C@H](C)CO)C[C@@H](C)[C@H](CN(C)Cc2ccc(-c4ccccc4)cc2)O3)cc1	18*	0	/	-10	/
S=C(NCc1ccccc1)NC1CCCc2ccccc21 (stereo unspecified)	112*	3	-8	2	/
O=C(NC(=S)Nc1cccc(NC(=S)NC(=O)c2ccco2)n1)c1ccco1	3	-2	-9	-1	-2
Cc1ccc(S(=O)(=O)Nc2cccc3c2O[C@H](CN(C)Cc2ccc(C(=O)O)cc2)[C@H](C)CN([C@H](C)CO)C3=O)cc1	0	27*	/	7	/
Cc1ccc(S(=O)(=O)N(C)C[C@@H]2Oc3ncc(C#Cc4ccccc4)cc3C(=O)N([C@H](C)CO)C[C@@H]2C)cc1	16*	-2	/	0	4
COc1ccc2c3c([nH]c2c1)[C@H](CO)N(C(=O)C1CCCC1)CC31CCN(C(=O)NC(C)C)CC1	1	-2	/	5	/
O=C(Cc1ccccn1)NCC[C@H]1CC[C@H](NS(=O)(=O)c2ccccc2)[C@H](CO)O1	16*	2	/	2	/
C#CCOCCOCCOCCNc1nc(N2CCN(C(=O)[C@H](Cc3cc4ccccc4[nH]3)n3cc(C(N)CC(C)C)nn3)CC2)nc(N2CCN(C(=O)[C@H](CCC(=O)O)n3cc(C(N)[C@H](C)CC)nn3)CC2)n1 (stereo partly specified)	/	/	5	/	/
O=[N+]([O-])c1ccc(O)c(/C=N/Nc2nc3ccccc3[nH]2)c1	-7	32*	16	4	11
CC(OC(=O)CC1CCCCC1)C(=O)Nc1ccc(F)cc1 (stereo unspecified)	21*	6	-7	1	0
Cc1n[nH]c(=O)c2c(NC(=O)CSc3nnnn3-c3ccccc3)oc(C)c12	-3	5	2	-5	8
COCC#Cc1ccc2c(c1)O[C@H](CN(C)C(=O)Nc1ccc(OC)cc1)[C@@H](C)CN([C@@H](C)CO)S2(=O)=O	-5	0	/	-2	6
COc1ccc(S(=O)(=O)Nc2ccc3c(c2)C(=O)N([C@H](C)CO)C[C@H](C)[C@H](CN(C)Cc2ccc(C(F)(F)F)cc2)OCCCC[C@H](C)O3)cc1	39*	1	/	-1	-3
O=C(CCl)N1c2ccccc2Sc2ccc3ccccc3c21	/	/	-1	/	/
CCCN1C[C@@H](C)[C@H](OC)CN(C)C(=O)c2cc(NC(=O)c3cnccn3)ccc2OC[C@H]1C	17*	1	/	-7	-6
CCCOc1ccc(N2C(=O)CC(N(CCc3ccc(OC)cc3)C(=O)/C=C/C(=O)O)C2=O)cc1 (stereo unspecified)	42*	-2	-3	7	0
SMILES	SIRT5 block	AF4-AF9 inh	PDI turbidity	ERp5 inh	FN deposition inh
O=C(NCCS(=O)(=O)NC1CCCC1)c1ccccc1	17*	-2	-3	3	1
C[C@@H]1CN([C@H](C)CO)C(=O)c2cccc(N(C)C)c2O[C@@H]1CN(C)C(=O)NC1CCCCC1	27*	-3	/	4	3
C/C=C/c1cnc2c(c1)C(=O)N([C@H](C)CO)C[C@H](C)[C@@H](CN(C)C(=O)Nc1c(C)noc1C)O2	8	-3	/	17	/
C[C@H](CO)N1C[C@H](C)[C@H](CN(C)Cc2ccncc2)OCc2cnnn2CCCC1=O	/	/	/	/	5
COc1ccc(CC(=O)c2ccccc2C(=O)O)cc1	/	/	-3	/	/
O=C(Nc1cc(Cl)cc(Cl)c1)N1CCN(C(=O)C2CCCO2)CC1 (stereo unspecified)	-1	-1	1	4	/
COc1ccc(C2C=C(C34CC5CC(CC(C5)C3)C4)NC(=S)N2)cc1OC (stereo unspecified)	/	-7	-6	-3	4
CCCn1cnc2cc(NCc3ccccn3)ccc21	-1	43*	-3	0	26
CCCCNC(=O)NC(C(=O)OC)C12CC3CC(CC(C3)C1)C2 (stereo unspecified)	-2	0	11	-3	2
COC(=O)CC1=C(c2ccc([N+](=O)[O-])cc2)CCC1=O	16*	-2	-9	-4	14
CC(C)Oc1ccc(C(=O)NCCCNC(=O)c2ccccn2)cc1	17*	2	-63	-1	4
C[C@H]1CN([C@@H](C)CO)C(=O)c2cccc(NC(=O)c3nc4ccccc4s3)c2O[C@H]1CN(C)Cc1ccc(C(F)(F)F)cc1	27*	0	/	1	14
CCCCNC(=O)c1ccc2nc(-c3ccco3)c(-c3ccco3)nc2c1	/	0	-2	0	-2
COc1ccc(C#Cc2ccc3c(c2)[C@]2(C(=O)N3)[C@H](C(=O)N3CCN(c4ncccn4)CC3)[C@H]3C(=O)O[C@H](c4ccccc4)[C@H](c4ccccc4)N3[C@@H]2c2ccc(OCCO)cc2)cc1	23*	-2	/	0	/
Cc1ccc(S(=O)(=O)N(C)C)cc1NC(=O)CN1C(=O)NC2(CCCCCC2)C1=O	-1	3	8	1	10
